In ChEMBL document CHEMBL4130485, “Inhibitors of Yellow Fever Virus replication based on 1,3,5-triphenyl-4,5-dihydropyrazole scaffold: Design, synthesis and antiviral evaluation” (Eur J Med Chem, 2017):

What was measured:
[1] = Cytotoxicity against golden hamster BHK21 cells assessed as decrease in cell viability after 72 hrs by MTT assay; type: cell-based, Mesocricetus auratus, BHK-21
Procedure, shortened: (§1)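 Uninfected MDBK (6×10^5 cells/mL, 10% horse serum) or BHK (1×10^6 cells/mL, 10% FBS) cells in MEM-Earle with serial compound dilutions at 37 °C, 5% CO2, run in parallel with the antiviral assays. Viability read by MTT after 72 h. CC50 by linear regression; mean of three determinations.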

[2] = test system: Yellow fever virus; test: Antiviral activity against Yellow fever virus 17D vaccine (Stamaril Pasteur J07B01) infected in golden hamster BHK21 cells assessed as protection against virus-induced cytopathic effect after 3 to 4 days by MTT assay; type: functional, organism-based; conditions: BHK-21
Procedure, shortened: (§2)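 BHK-21 cells (MDBK for BVDV) seeded at 5×10^4 (BHK) or 3×10^4 (MDBK) cells/well and grown overnight to confluence. Infected at m.o.i. 0.01 in maintenance MEM-Earle with 0.5% inactivated FBS. Serial compound dilutions added 2 h later (final 100, 20, 4, 0.8 µM; DMSO ≤0.1%). Viability read by MTT after 3–4 days at 37 °C. EC50 obtained by linear regression against untreated controls; mean of three determinations.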

[3] = Selectivity index, ratio of CC50 for golden hamster BHK21 cells to EC50 for Yellow fever virus 17D; type: toxicity; conditions: read-out: Ratio CC50/EC50
Procedure, shortened: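 Selectivity index calculated as BHK-21 CC50 divided by YFV EC50, both from MTT assays.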

[4] = test system: dengue virus type 2; test: Antiviral activity against Dengue virus type 2 clinical isolate infected in golden hamster BHK21 cells assessed as protection against virus-induced cytopathic effect after 3 to 4 days by MTT assay; type: functional, organism-based; conditions: BHK-21; procedure, shortened: as §2
[5] = test system: West Nile virus; test: Antiviral activity against West Nile virus clinical isolate infected in golden hamster BHK21 cells assessed as protection against virus-induced cytopathic effect after 3 to 4 days by MTT assay; type: functional, organism-based; conditions: BHK-21; procedure, shortened: as §2
[6] = Cytotoxicity against bovine MDBK cells assessed as decrease in cell viability after 72 hrs by MTT assay; type: cell-based, Bos taurus; conditions: cattle; procedure, shortened: as §1
[7] = test system: Bovine viral diarrhea virus 1; test: Antiviral activity against Bovine viral diarrhea virus NADL ATCC VR 534 infected in bovine MDBK cells assessed as protection against virus-induced cytopathic effect after 3 to 4 days by MTT assay; type: functional, organism-based, Bovine viral diarrhea virus 1-NADL; conditions: Bovine viral diarrhea virus isolates and strains, ATCC VR 534, MDBK; procedure, shortened: as §2
[8] = Cytotoxicity against human MT4 cells assessed as decrease in cell viability after 96 hrs by MTT assay; type: cell-based
Procedure, shortened: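 Exponentially growing MT-4 cells seeded at 1×10^5 cells/mL in RPMI-1640 with 10% FBS and incubated with serial compound dilutions at 37 °C, 5% CO2. Viability read by MTT after 96 h. CC50 by linear regression versus untreated controls.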

[9] = test system: Human immunodeficiency virus 1; test: Antiviral activity against HIV1 3B infected in human MT4 cells assessed as protection against virus-induced cytopathic effect after 4 days by MTT assay; type: functional, organism-based; conditions: Human immunodeficiency virus 1, 3B, MT4, 96 h
Procedure, shortened: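 MT-4 cells (1×10^4/well) in RPMI with serial compound dilutions, infected with 100 CCID50 HIV-1 (m.o.i. 0.01). Viability read by MTT after 4 days at 37 °C. EC50 for 50% protection from cytopathicity obtained by linear regression versus untreated controls; mean of three determinations.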

[10] = test system: Mammalian orthoreovirus 1; test: Antiviral activity against Reovirus 1 infected in golden hamster BHK21 cells assessed as protection against virus-induced cytopathic effect after 3 to 4 days by MTT assay; type: functional, organism-based; conditions: Mammalian orthoreovirus 1, BHK-21; procedure, shortened: as §2
[11] = Cytotoxicity against African green monkey Vero 76 cells assessed as decrease in cell viability after 48 to 96 hrs by MTT assay; type: cell-based; conditions: chlorocebus sabaeus
Procedure, shortened: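 Vero 76 cells seeded at 5×10^5 cells/mL in D-MEM with 10% FBS and incubated with serial compound dilutions at 37 °C, 5% CO2. Viability read by MTT after 48–96 h. CC50 by linear regression versus untreated controls.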

[12] = Antiviral activity against Human enterovirus B Faulkner ATCC VR 185 infected in African green monkey Vero 76 cells assessed as protection against virus-induced cytopathic effect after 3 days by crystal violet staining-based plaque reduction assay; type: functional, cell-based; conditions: Faulkner ATCC VR 185, Vero 76, 72 h
[13] = test system: Enterovirus C; test: Antiviral activity against Enterovirus C Sabin […] infected in African green monkey Vero 76 cells assessed as protection against virus-induced cytopathic effect after 2 days by crystal violet staining-based plaque reduction assay; type: functional, organism-based; conditions: Vero 76, 48 h
[14] = test system: Vaccinia virus; test: Antiviral activity against Vaccinia virus Lister ATCC VR 1549 infected in African green monkey Vero 76 cells assessed as protection against virus-induced cytopathic effect after 3 days by crystal violet staining-based plaque reduction assay; type: functional, organism-based; conditions: Orthopoxvirus vaccinia, ATCC VR 1549, Vero 76, 72 h
[15] = test system: Human alphaherpesvirus 1; test: Antiviral activity against Human herpesvirus 1 KOS ATCC VR 1493 infected in African green monkey Vero 76 cells assessed as protection against virus-induced cytopathic effect after 3 days by crystal violet staining-based plaque reduction assay; type: functional, organism-based; conditions: Human alphaherpesvirus 1, KOS, Vero 76, 72 h
[16] = test system: Vesicular stomatitis Indiana virus; test: Antiviral activity against Vesicular stomatitis virus Indiana ATCC VR 158 infected in African green monkey Vero 76 cells assessed as protection against virus-induced cytopathic effect after 2 days by crystal violet staining-based plaque reduction assay; type: functional, organism-based; conditions: ATCC VR 158, Vero 76, 48 h
[17] = test system: Human orthopneumovirus; test: Antiviral activity against Human respiratory syncytial virus A2 ATCC VR 1540 infected in African green monkey Vero 76 cells assessed as protection against virus-induced cytopathic effect after 5 days by crystal violet staining-based plaque reduction assay; type: functional, organism-based; conditions: ATCC VR 1540, Vero 76, 120 h
[18] = test system: Yellow fever virus; test: Potency index, ratio of azauridine EC50 to compound EC50 for Yellow fever virus 17D vaccine (Stamaril Pasteur J07B01); type: functional
[19] = Selectivity index, ratio of CC50 for African green monkey Vero 76 cells to EC50 for Human coxsackievirus B5 Faulkner; type: toxicity; conditions: read-out: Ratio CC50/EC50
Procedure, shortened: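 Selectivity index calculated as Vero 76 CC50 (MTT) divided by CVB-5 plaque-reduction EC50.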

| Compound | CC50 at 72 h [1] [µM] | EC50 [2] [µM] | selectivity ratio [3] | EC50 [4] [µM] | EC50 [5] [µM] | CC50 at 72 h [6] [µM] | EC50 [7] [µM] | CC50 at 96 h [8] [µM] | EC50 [9] [µM] | EC50 [10] [µM] | CC50 [11] [µM] | EC50 [12] [µM] | EC50 [13] [µM] | EC50 [14] [µM] | EC50 [15] [µM] | EC50 [16] [µM] | EC50 [17] [µM] | Ratio EC50 [18] | selectivity ratio [19] |
| --- | --- | --- | --- | --- | --- | --- | --- | --- | --- | --- | --- | --- | --- | --- | --- | --- | --- | --- | --- |
| NS(=O)(=O)c1ccc(N2N=C(c3ccccc3)CC2c2cccc(Cl)c2)cc1 (stereo not drawn) | 8 to 9 | 2.5 | 3.6 | > 9 | > 9 | 2 | > 2 | 41 | 10 | > 8 | 21 | > 21 | > 21 | > 21 | > 21 | > 21 | > 21 | 10 | – |
| NS(=O)(=O)c1ccc(N2N=C(c3ccc(Oc4ccccc4)cc3)CC2c2ccccc2Cl)cc1 (stereo not drawn) | 8 to 9 | 1.8 | 5 | > 9 | > 9 | 5 | > 5 | 40 | > 40 | > 8 | 29 | 10.5 | > 29 | > 29 | > 29 | > 29 | > 29 | 10 | 2.8 |
| NS(=O)(=O)c1ccc(N2N=C(c3ccc(Oc4ccccc4)cc3)CC2c2cccc(Cl)c2)cc1 (stereo not drawn) | 9 to 10 | 2.2 | 4.5 | > 10 | > 10 | 6 | > 6 | 8 | > 8 | > 9 | 88 | > 88 | > 88 | > 88 | > 88 | > 88 | > 88 | 10 | – |
| NS(=O)(=O)c1ccc(N2N=C(c3ccc(Oc4ccccc4)cc3)CC2c2ccccc2F)cc1 (stereo not drawn) | 32 to 34 | 1.9 | 17.9 | > 34 | > 34 | 36 | > 36 | 36 | > 36 | > 32 | 96 | 7 | > 96 | > 96 | > 96 | > 96 | > 96 | 10 | 13.7 |
| NS(=O)(=O)c1ccc(N2N=C(c3ccccc3)CC2c2ccccc2Cl)cc1 (stereo not drawn) | 13 to 14 | 2.4 | 5.8 | > 14 | > 14 | 9 | > 9 | 44 | > 44 | > 13 | 26 | > 26 | > 26 | > 26 | > 26 | > 26 | > 26 | 10 | – |
| Cc1ccccc1C1CC(c2ccccc2)=NN1c1ccc(S(N)(=O)=O)cc1 (stereo not drawn) | 14 | 2.2 | 6.4 | > 14 | > 14 | 18 | > 18 | 43 | > 43 | > 14 | 24 | > 24 | > 24 | > 24 | > 24 | > 24 | > 24 | 10 | – |
| NS(=O)(=O)c1ccc(N2N=C(c3ccc(OCc4ccccc4)cc3)CC2c2ccc(F)cc2)cc1 (stereo not drawn) | 60 to 69 | 1.9 | 31.6 | > 60 | > 60 | > 100 | > 100 | > 100 | > 100 | > 69 | 90 | > 90 | > 90 | > 90 | > 90 | > 90 | > 90 | 10 | – |
